# Compound activity as filed in PubChem.
# Shown are actives, neighbours in structure and some others; about 3.9% of the full set was active somewhere.
# CRFBP-R2 agonist = agonists of CRF-BP/CRF-R2 complex, primary screen, cell-based, HEK293, calcium dye fluorescence, uHTS; calcium dye fluorescence (FLIPR); percent of saturating CRF peptide response; AID 588473, 2011; CRF-binding protein / CRF receptor 2 complex (human); activation, % at 13.2 µM; 350,000 tested, 0.46% active;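 active = activation of at least 50%, plus an integration ratio under a set limit after plate pattern correction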;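 note: plate controls were neutral control wells without compound for no effect and CRF at EC100 for full effect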
# ANO1 activ = TMEM16A chloride channel activators or potentiators, primary screen, cell-based, HTS; Anoctamin-1 (Mus musculus), Q8BHY3; HEK293 TMEM16A/YFP-H148Q/I152L, iodide quench fluorescence; stronger effect = lower value; B-score at 10 µM; 340,000 tested, 0.3% active; AID 623877, 2012;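 active = fluorescence-ratio B-score plate-corrected deviation score at least 3 library SD below zero, with starting fluorescence score within 5 deviations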;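 note: channel opened by trigger with iodide after compound preincubation; score built on the fluorescence ratio of max minus min over baseline; more negative score means more quench and so TMEM16A activation or potentiation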
# TAAR1 antag = human TAAR1 antagonists, primary screen, Fluo-8 calcium fluorescence, CHO RD-HGA16 cells. Trace amine-associated receptor 1 (Homo sapiens), Q96RJ0. antagonist. inhibition, % at 3 µM. 360,000 tested, 1.5% active. AID 624466, 2012;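 active = inhibition above a per-plate cutoff, the mean inhibition of test compounds on that plate plus 3 SD, cut at about 49% in these data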;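 note: 0% = DMSO plus EC80 beta-PEA response and 100% = DMSO alone without agonist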
#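 Test system: CHO RD-HGA16 cells bearing hTAAR1 | Reagent: β-PEA, EC80 | Compound dosing: 3 µM, single point | Schedule: Dye loading 75 min at 37 °C, then 30 min room temperature | Signal: Calcium fluorescence with Fluo-8 | Evaluation: Percent inhibition of PEA-evoked calcium signal, max/basal emission ratio | Control set: DMSO-only wells and EC80 β-PEA-stimulated wells | Repeats: Singlicate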
# CRFR2-BP antag = antagonists of CRF-BP/CRF-R2 complex, primary screen, cell-based, HEK293, calcium dye fluorescence, uHTS; CRF-induced calcium fluorescence; inhibition, % at 11.8 µM; 350,000 tested, 0.59% active; AID 588475, 2011;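 active = inhibition of the ligand-induced calcium signal above about 50% at the single tested concentration, limit read from the data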
# TMEM16A inh = TMEM16A chloride channel inhibitors, primary screen, cell-based, HTS; HEK293 TMEM16A/YFP iodide influx fluorescence, ionomycin; 310,000 tested, 1.2% active; normalized B-score (activity score, 25-100; higher = stronger inhibition) at 10 µM; AID 588511, 2011; Anoctamin-1 (Mus musculus), Q8BHY3;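 active = ratio plate-corrected score three or more library SD toward inhibition, starting fluorescence score within five deviations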;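 note: score derived from kinetic fluorescence span divided by baseline fluorescence per well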
# TAAR1 ag = human TAAR1 agonists, primary screen, Fluo-8 calcium fluorescence, CHO RD-HGA16 cells. activation, % at 3 µM. AID 624467, 2012. 360,000 tested, 0.99% active. vehicle wells 0%, saturating PEA agonist 100%;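 active = activation above the mean activation of all test compounds in the run plus 3 SD, cut at about 38% in these data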
#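 Signal – calcium-sensitive Fluo-8 signal, excitation 470-495, emission 515-575 nm · System – RD-HGA16 (CHO) cells co-expressing Gα16 and hTAAR1 · Incubation – 17-24 h seeding, 75 min 37 °C dye, 30 min RT · Compound dosing – 3 µM single concentration · Repeats – no replicates (n 1)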
# TMEM16A reconf = TMEM16A chloride channel inhibitors, confirmation, cell-based, re-confirmation. HEK293 TMEM16A/YFP-H148Q, iodide quench fluorescence; ionomycin added to raise cell calcium. inhibition, % at 10 µM. shares compounds with TMEM16A inh. 2,300 tested, 39% active;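 active = mean duplicate percent inhibition, scaled so buffer wells are 0 and the reference blocker 100, over three buffer SD above buffer mean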
# HEK293 Ca mobil = calcium mobilization in TMEM16A/YFP HEK293 cells, confirmation, counter-screen for TMEM16A inhibitor project; 2,300 tested, 2% active; Fluo4 calcium mobilization; AID 652231, 2013; shares compounds with TMEM16A inh; calcium response (% of ionomycin), % at 10 µM;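 active = duplicate-averaged calcium signal over 20% of the ionomycin maximum, relative to buffer baseline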;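 note: each well's signal is peak minus trough fluorescence divided by its pre-addition baseline; 0% = buffer wells and 100% = ionomycin wells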
# YFP-HEK293 quench = iodide YFP quench changes in parental YFP-HEK293, counter-screen for TMEM16A inhibitor project, cell-based; shares compounds with TMEM16A inh; ionomycin; YFP ratio F(max-min)/F0 at 10 µM; 2,300 tested, under 10 active; AID 652233, 2013;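 active = yellow fluorescent protein signal ratio exceeding the buffer control mean by over 5 SD of those controls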;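 note: ratio is mean of duplicate wells from kinetic YFP trace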
# ClC-1 inh = ClC-1 chloride channel inhibition, selectivity assay for TMEM16A inhibitor project, cell-based, voltage-dependent ClC-1; CHO ClC-1-YFP, iodide influx fluorescence quench; iodide control reads 0, buffer control 100; shares compounds with TMEM16A inh; ratio percent, % at 10 µM; 2,300 tested, under 10 active;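 active = duplicate-mean ratio percent above the mean of iodide-only control wells, which defines zero, plus 5 of their SD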;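 note: higher percent means stronger block of ClC-1 iodide influx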
# Target sequence (P35524 whole entry, looked up): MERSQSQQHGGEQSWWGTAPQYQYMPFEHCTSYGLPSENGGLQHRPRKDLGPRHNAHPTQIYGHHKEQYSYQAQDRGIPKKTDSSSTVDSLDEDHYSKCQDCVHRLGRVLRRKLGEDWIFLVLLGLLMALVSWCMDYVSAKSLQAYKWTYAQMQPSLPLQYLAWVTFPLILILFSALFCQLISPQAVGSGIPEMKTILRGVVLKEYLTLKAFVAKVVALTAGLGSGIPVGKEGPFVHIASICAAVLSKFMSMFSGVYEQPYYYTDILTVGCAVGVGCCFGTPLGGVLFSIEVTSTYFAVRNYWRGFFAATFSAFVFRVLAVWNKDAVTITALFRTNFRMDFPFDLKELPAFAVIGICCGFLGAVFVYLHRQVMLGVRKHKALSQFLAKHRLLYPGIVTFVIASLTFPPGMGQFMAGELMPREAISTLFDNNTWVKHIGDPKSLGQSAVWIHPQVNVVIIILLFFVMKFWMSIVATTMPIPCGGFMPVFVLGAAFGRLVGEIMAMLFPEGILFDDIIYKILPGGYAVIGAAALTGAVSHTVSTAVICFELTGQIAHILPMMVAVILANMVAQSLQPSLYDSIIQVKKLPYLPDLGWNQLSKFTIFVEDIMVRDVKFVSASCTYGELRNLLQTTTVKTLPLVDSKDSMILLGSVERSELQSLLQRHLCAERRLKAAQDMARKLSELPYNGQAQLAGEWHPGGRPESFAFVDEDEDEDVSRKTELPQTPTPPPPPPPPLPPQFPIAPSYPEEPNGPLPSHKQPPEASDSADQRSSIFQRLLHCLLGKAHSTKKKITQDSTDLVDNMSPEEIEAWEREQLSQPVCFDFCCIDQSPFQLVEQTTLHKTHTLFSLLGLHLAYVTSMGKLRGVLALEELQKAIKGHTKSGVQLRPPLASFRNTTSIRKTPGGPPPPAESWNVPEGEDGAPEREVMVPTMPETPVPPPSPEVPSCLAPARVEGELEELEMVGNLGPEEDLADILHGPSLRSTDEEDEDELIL
# * = called active by the depositor; i = inactive; . = not tested or not shown.
SMILES,CRFBP-R2 agonist,ANO1 activ,TAAR1 antag,CRFR2-BP antag,TMEM16A inh,TAAR1 ag,TMEM16A reconf,HEK293 Ca mobil,YFP-HEK293 quench,ClC-1 inh
COc1ccc(-n2nnc3c(=O)n(Cc4ccccc4C)cnc32)cc1,-1,i,.,-9,i,.,.,.,.,.
Fc1ccc(NCc2cccnc2)cc1,0,i,-9,-7,100*,8,i,i,-1.2,-2
Cc1ccnc(Nc2nc(-c3ccc(O)c(O)c3)cs2)c1,5,i,14,-31,25*,1,i,i,-0.94,-4
COc1ccc(-c2cc(C(=O)N3CCN(S(=O)(=O)c4ccccc4)CC3)[nH]n2)cc1,-2,i,8,-5,i,9,.,.,.,.
NC(=O)CC(NC(=O)Cc1ccc(Cl)cc1)c1ccc(NCC2CC2)c([N+](=O)[O-])c1 (stereo not given),0,i,2,0,i,7,.,.,.,.
Cc1ccccc1OCc1nc(-c2ccc(NC(=O)c3ccco3)cc2)no1,2,i,30,7,25*,7,i,i,-1,-10
CC1C(=O)Nc2ccccc2N1C(=O)C1CC1 (stereo not given),0,i,19,-7,25*,8,i,i,-0.91,-14
CCOc1cc(S(=O)(=O)NCCc2ccc(OC)c(OC)c2)c(OCC)cc1-n1cnnn1,-3,i,1,2,25*,6,i,i,-0.94,-2
COc1ccccc1CNC(=O)[C@H](Cc1c[nH]c2ccccc12)NC(=O)[C@@H]1Cc2ccccc2CN1,-1,i,26,13,i,10,.,.,.,.
O=C(O)c1cnn(-c2nc(-c3cccc(F)c3)cs2)c1C(F)(F)F,1,i,-4,8,i,2,.,.,.,.
CCN(CCn1cccn1)Cc1cn[nH]c1-c1ccc(-c2ccccc2)cc1,1,i,-8,-5,i,5,.,.,.,.
COC(=O)C[C@@H]1CC[C@H](NS(=O)(=O)c2ccccc2F)[C@@H](CO)O1,.,.,11,.,.,1,.,.,.,.
CCOC(=O)c1[nH]c(C)c(C(=O)Nc2ccc3c(c2)OCCO3)c1C,-1,i,10,7,25*,10,i,i,-0.98,-2
Cc1ccc(NC(=O)CCNC(=O)c2ccc([N+](=O)[O-])cc2)cc1C,-4,i,-12,11,i,8,.,.,.,.
CC(CCc1ccccc1)NC(=O)Cc1ccccc1 (stereo not given),-6,i,-1,24,i,11,.,.,.,.
Cc1ccc2cc(C#N)c(NCCCNC(=O)C3CCCO3)nc2c1 (stereo not given),-2,i,19,15,25*,6,i,i,-1,-8
COC(=O)C(Cc1ccc(OC(=O)c2ccccc2Cl)cc1)N1Cc2ccccc2C1=O (stereo not given),7,i,59*,5,100*,9,i,i,-1,-5
COc1cc(S(=O)(=O)Nc2ccc3nc(C)sc3c2)ccc1NC(C)=O,-1,i,4,3,.,2,.,.,.,.
Cc1cc(C(=O)OCC(=O)Nc2cccc(S(=O)(=O)N(C)C)c2)c2ccccc2n1,25,i,-34,-22,i,4,i,i,-1.5,-2
Cc1cccc(CN2C(=O)N/C(=C/c3ccc(C)s3)C2=O)c1,8,i,5,-9,i,8,i,i,-0.84,8
Cc1ccc(C(=O)CSc2nnc(COc3cccc(C)c3)o2)cc1,1,i,-10,7,100*,4,i,i,-1.1,-12
CSCC[C@H](NC(=O)c1ccc2ccccc2c1)C(=O)N1CCC2(CC1)NCCc1[nH]cnc12,9,i,-16,-10,i,0,.,.,.,.
CCOC(=O)c1ccccc1NC(=O)CSc1nnnn1C1CCCCC1,-1,i,11,14,100*,1,i,i,-0.96,-2
O=C(N/N=C/c1ccccc1Br)c1cccc(S(=O)(=O)N2CCOCC2)c1,-1,i,27,1,.,16,.,.,.,.
O=C(c1ccc(Br)o1)N1CCN(c2ccccc2F)CC1,-1,i,-7,-29,i,4,.,.,.,.
SMILES,CRFBP-R2 agonist,ANO1 activ,TAAR1 antag,CRFR2-BP antag,TMEM16A inh,TAAR1 ag,TMEM16A reconf,HEK293 Ca mobil,YFP-HEK293 quench,ClC-1 inh
O=C(NCCc1ccc(F)cc1)Nc1ccc([N+](=O)[O-])cc1,0,i,22,22,i,-1,.,.,.,.
COc1ccc(C(=O)/C=C/C(=O)N(CC(=O)NC2CCCCC2)Cc2ccccc2OC)c(O)c1,0,i,0,-17,.,8,.,.,.,.
COc1ccc(-n2c(SCCC(=O)O)nnc2-c2ccncc2)cc1,1,i,-5,9,100*,10,i,i,-1.2,2
O=C(CN1CCC(C(=O)c2ccc(F)cc2)CC1)Nc1ccc(F)cc1,-1,i,-7,2,100*,3,i,i,-1,-8
CCOc1ccc(CN2CCC(n3nccc3NC(=O)CCCc3ccccc3)CC2)cc1,-1,i,-5,2,25*,4,i,i,-0.98,-2
O=C(C1CCCN(S(=O)(=O)c2cc(Cl)ccc2Cl)C1)N1CCOCC1 (stereo not given),0,i,-17,3,i,4,.,.,.,.
COc1ccc(NS(=O)(=O)c2cccc(C(=O)OCC(=O)Nc3cc(C)on3)c2)cc1,0,i,-1,-26,i,6,.,.,.,.
O=C(COC(=O)c1ccc(O)cc1)Nc1cccc(S(=O)(=O)N2CCCCC2)c1,-1,i,22,4,25*,9,i,i,-1.1,-20
